Measured values as given in ChEMBL document CHEMBL1157543, “Synthesis and biological evaluation of polysulfated oligosaccharide glycosides as inhibitors of angiogenesis and tumor growth” (J Med Chem, 2010).
Activity calls are given as the source filed them. No cut-off for these calls is given here.

How the values were obtained:
Heparanase = target: T1, Heparanase (Homo sapiens, UniProt Q9Y251); experiment: Inhibition of human recombinant heparanase
T1 sequence (Q9Y251 whole entry): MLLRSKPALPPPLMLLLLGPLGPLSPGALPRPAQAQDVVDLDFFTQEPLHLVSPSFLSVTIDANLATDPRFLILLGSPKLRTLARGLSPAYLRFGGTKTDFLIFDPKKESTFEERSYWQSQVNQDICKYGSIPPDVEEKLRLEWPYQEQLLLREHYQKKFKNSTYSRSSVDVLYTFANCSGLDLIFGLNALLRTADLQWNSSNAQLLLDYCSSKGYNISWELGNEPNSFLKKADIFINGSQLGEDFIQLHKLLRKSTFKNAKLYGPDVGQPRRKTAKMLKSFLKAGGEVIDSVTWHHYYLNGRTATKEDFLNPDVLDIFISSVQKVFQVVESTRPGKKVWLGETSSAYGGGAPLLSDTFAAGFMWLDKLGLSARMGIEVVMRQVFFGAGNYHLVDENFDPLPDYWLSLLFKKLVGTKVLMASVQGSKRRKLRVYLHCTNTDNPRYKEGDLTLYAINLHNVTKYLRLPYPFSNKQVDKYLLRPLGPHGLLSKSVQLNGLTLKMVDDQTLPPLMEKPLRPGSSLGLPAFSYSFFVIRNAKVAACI
Procedure, shortened: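 Recombinant human heparanase assayed by ultrafiltration with 3H-labelled heparan sulfate as substrate (Km = 1.64 μM). Ki values with standard error were derived from inhibition response curves.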

[1] = target: Fibroblast growth factor 1 (Homo sapiens, UniProt P05230); experiment: Binding affinity to FGF1 by surface plasmon-based solution affinity assay
Procedure, shortened: (§1)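 Surface plasmon resonance solution affinity assay on heparin-coated CM4 chips. Buffer: HBS-EP (10 mM HEPES pH 7.4, 150 mM NaCl, 3.0 mM EDTA, 0.005% polysorbate 20). Kd is the mean of at least duplicate measurements ± SD.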

[2] = target: Fibroblast growth factor 2 (Homo sapiens, UniProt P09038); experiment: Binding affinity to FGF2 by surface plasmon-based solution affinity assay
Procedure, shortened: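 Surface plasmon resonance solution affinity assay on heparin-coated CM4 chips. FGF-2 binding run in HBS-EP containing 300 mM NaCl. Kd is the mean of at least duplicate measurements ± SD.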

[3] = target: T2, Vascular endothelial growth factor A, long form (Homo sapiens, UniProt P15692); experiment: Binding affinity to VEGF by surface plasmon-based solution affinity assay; procedure, shortened: as §1
T2 sequence (P15692 whole entry): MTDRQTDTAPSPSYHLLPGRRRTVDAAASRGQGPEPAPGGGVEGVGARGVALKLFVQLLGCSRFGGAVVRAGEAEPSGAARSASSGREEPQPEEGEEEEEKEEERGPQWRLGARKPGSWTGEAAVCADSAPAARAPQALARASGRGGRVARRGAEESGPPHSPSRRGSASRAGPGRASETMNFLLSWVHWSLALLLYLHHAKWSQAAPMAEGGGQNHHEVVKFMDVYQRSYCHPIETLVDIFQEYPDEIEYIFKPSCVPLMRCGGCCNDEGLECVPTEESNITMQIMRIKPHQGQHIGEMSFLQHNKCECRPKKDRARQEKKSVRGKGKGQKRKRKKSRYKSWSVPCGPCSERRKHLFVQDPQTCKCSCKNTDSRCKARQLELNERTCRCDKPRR

Plasma [4] = experiment: Anticoagulant activity in human plasma assessed as activated partial thromboplastin time; format: functional
Procedure, shortened: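 Pooled normal human plasma spiked with compound in PBS at 0.1 mg/mL (methods give a 0–100 μg/mL range); APTT elevation measured. Normal range 26–36 s. Values are means of two determinations.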

Plasma [5] = experiment: Anticoagulant activity in human plasma by heptest; format: functional
Procedure, shortened: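 Heptest clot assay. Plasma (centrifuged 1800g, 10 min, used within 30 min) incubated with compound 2 min at 37 °C. Factor Xa added, 2 min at 37 °C, then clotting started with Recalmix; read on a ball coagulometer. Normal range 13–20 s; means of two determinations.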

HUVEC = experiment: Cytotoxicity against HUVEC; format: cell-based; details: human
[6] = Toxicity in rat aortic endothelium assessed as microvessel sprouts at 10 and 50 uM after 6 or 7 days; format: tissue-based, Sprague-Dawley, Aorta; details: ex_vivo, 168 h
Procedure, shortened: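 Aortic ring viability check: on day 6 or 7, compound or medium was withdrawn and complete medium with VEGF (typically 10 ng/mL) was added for up to 7 more days. New microvessel sprouting was taken as a sign of viable tissue.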

B16 [7] = experiment: Antitumor activity against mouse B16 cells transplanted in C57/BL6 mouse assessed as reduction in tumor volume at 30 mg/kg for 7 days measured on day 10; format: functional; details: read-out: TGI
Procedure, shortened: (§2)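 B16F1 cells grown in DMEM with 10% FCS, 5×10^5 cells in PBS implanted sc between the shoulder blades of C57 mice (n = 10). From day 3, compound given sc in PBS b.i.d. for 7 days at rotating sites. Tumors measured daily as l × w; p < 0.05 taken as significant.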

B16 [8] = experiment: Antitumor activity against mouse B16 cells transplanted in C57/BL6 mouse assessed as reduction in tumor volume at 15 mg/kg for 7 days measured on day 10; format: functional; details: read-out: TGI; procedure, shortened: as §2
[9] = Half life in Sprague-Dawley rat at 10 mg/kg, iv; format: ADME, organism-based; parameters: dose 10 mg/kg, route intravenous; details: in vivo
Procedure, shortened: (§3)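 Male Sprague-Dawley rats (n = 2 per route), cannulated the day before. Compound given at 2.8 mg/mL in PBS: iv infusion over 5 min or sc between the scapulae, nominal 10 mg/kg. Arterial blood sampled up to 8 h into tubes with protease inhibitor, KF and EDTA; urine collected to 24 h. Plasma analyzed by LC-MS; noncompartmental analysis.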

[10] = Half life in Sprague-Dawley rat at 10 mg/kg, sc; format: ADME, organism-based; parameters: dose 10 mg/kg, route subcutaneous; details: in vivo; procedure, shortened: as §3
[11] = Apparent volume of distribution in Sprague-Dawley rat at 10 mg/kg, iv and 10 mg/kg, sc; format: ADME, organism-based; details: in vivo, read-out: Vz; procedure, shortened: as §3
[12] = Plasma clearance in Sprague-Dawley rat at 10 mg/kg, iv and 10 mg/kg, sc; format: ADME, organism-based; procedure, shortened: as §3
[13] = Bioavailability in Sprague-Dawley rat at 10 mg/kg, sc; format: ADME, organism-based; details: in vivo; procedure, shortened: as §3
Aorta = experiment: Inhibition of angiogenesis in Sprague-Dawley rat aortic endothelium at 50 uM; format: functional, tissue-based
Procedure, shortened: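 Sprague-Dawley rats (2–4 months old): bisected 1 mm thoracic aortic rings embedded in Matrigel in EBM-2 with 2% FCS, no heparin. Compound added in triplicate, medium replenished every 48 h. Microvessel sprouting scored semiquantitatively by two assessors up to day 8. One-way ANOVA with Dunnett's test.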

Chain of Fibroblast growth factor 2 (P09038 143-288 limits assumed): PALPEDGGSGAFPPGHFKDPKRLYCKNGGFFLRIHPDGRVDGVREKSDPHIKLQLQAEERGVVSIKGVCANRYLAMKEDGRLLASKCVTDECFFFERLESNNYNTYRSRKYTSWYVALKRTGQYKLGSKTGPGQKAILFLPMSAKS
Chain of Fibroblast growth factor 1 (P05230 whole entry): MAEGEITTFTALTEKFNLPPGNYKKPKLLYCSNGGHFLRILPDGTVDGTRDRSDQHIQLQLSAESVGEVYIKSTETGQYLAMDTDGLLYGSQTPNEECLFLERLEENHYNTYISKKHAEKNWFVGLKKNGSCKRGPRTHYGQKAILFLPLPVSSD

SMILES	Ki (Heparanase) [nM]	Kd [1] [nM]	Kd [2] [nM]	Kd [3] [nM]	Time (Plasma [4]) [s]	Activity (Plasma [5]) [s]	LC50 (HUVEC) [nM]	Activity [6]	inhibition in vivo at 30 mg/kg (B16 [7]) [%]	inhibition in vivo at 15 mg/kg (B16 [8]) [%]	half-life [9] [h]	half-life [10] [h]	Vd [11] [L/kg]	clearance [12] [mL/min/kg]	bioavailability [13] [%]	Activity (Aorta)
CCCCCCCCO[C@H]1O[C@H](COS(=O)(=O)[O-])[C@@H](OS(=O)(=O)[O-])[C@H](OS(=O)(=O)[O-])[C@@H]1O[C@H]1O[C@H](COS(=O)(=O)[O-])[C@@H](OS(=O)(=O)[O-])[C@H](O[C@H]2O[C@H](COS(=O)(=O)[O-])[C@@H](OS(=O)(=O)[O-])[C@H](O[C@H]3O[C@H](COS(=O)(=O)[O-])[C@@H](OS(=O)(=O)[O-])[C@H](OS(=O)(=O)[O-])[C@@H]3OS(=O)(=O)[O-])[C@@H]2OS(=O)(=O)[O-])[C@@H]1OS(=O)(=O)[O-].[Na+].[Na+].[Na+].[Na+].[Na+].[Na+].[Na+].[Na+].[Na+].[Na+].[Na+].[Na+].[Na+]	330	0.118	160	18	96.7	79.5	> 100000	Toxic	86	64	1.7	1.7	0.026	0.2	67	–
CCCCCCCCO[C@H]1O[C@H](COS(=O)(=O)[O-])[C@@H](OS(=O)(=O)[O-])[C@H](OS(=O)(=O)[O-])[C@@H]1O[C@H]1O[C@H](COS(=O)(=O)[O-])[C@@H](OS(=O)(=O)[O-])[C@H](O[C@H]2O[C@H](COS(=O)(=O)[O-])[C@@H](OS(=O)(=O)[O-])[C@H](O[C@H]3O[C@H](COS(=O)(=O)[O-])[C@@H](OS(=O)(=O)[O-])[C@H](O[C@H]4O[C@H](COS(=O)(=O)[O-])[C@@H](OS(=O)(=O)[O-])[C@H](OS(=O)(=O)[O-])[C@@H]4OS(=O)(=O)[O-])[C@@H]3OS(=O)(=O)[O-])[C@@H]2OS(=O)(=O)[O-])[C@@H]1OS(=O)(=O)[O-].[Na+].[Na+].[Na+].[Na+].[Na+].[Na+].[Na+].[Na+].[Na+].[Na+].[Na+].[Na+].[Na+].[Na+].[Na+].[Na+]	350	0.161	82	1.5	250.8	124.4	> 100000	Toxic	94	42	1.1	1.1	–	1.4	–	Active
